Results taken from ChEMBL document CHEMBL2331355, “Synthesis, structure activity relationship and mode of action of 3-substitutedphenyl-1-(2,2,8,8-tetramethyl-3,4,9,10-tetrahydro-2H,8H-pyrano[2,3-f]chromen-6-yl)-propenones as novel anticancer agents in human leukaemia HL-60 cells” (Eur J Med Chem, 2013).
Counter-ions that a name gives are not always drawn. The source made the active and inactive calls. The rule behind the calls is not given here.

What was measured:
[1] = test system: MCF7; assay: Growth inhibition of human MCF7 cells at 2 uM after 48 hrs by MTT assay; format: functional; settings: MCF7, 48 h, read-out: GI
[2] = test system: HL-60; assay: Induction of apoptosis in human HL60 cells at 4 uM after 6 hrs by PI-staining based flow cytometric analysis (reference value: 0.7 %); format: functional
[3] = test system: HL-60; assay: Induction of mitochondrial membrane potential loss in human HL60 cells at 4 uM after 6 hrs by rhodamine-123 staining method (reference value: 7%); format: functional
[4] = test system: HL-60; assay: Cell cycle arrest in human HL60 cells assessed as S phase cells at 4 uM after 6 hrs by PI staining-based flow cytometric analysis (reference value: 49%); format: functional
[5] = test system: HL-60; assay: Cell cycle arrest in human HL60 cells assessed as accumulation of G0/G1 phase cells at 4 uM after 6 hrs by PI staining-based flow cytometric analysis (reference value: 48%); format: functional
[6] = test system: HL-60; assay: Cell cycle arrest in human HL60 cells assessed as G2/M phase cells at 4 uM after 6 hrs by PI staining-based flow cytometric analysis (reference value: 3%); format: functional
[7] = test system: ASPC1; assay: Growth inhibition of human AsPC1 cells at 50 uM after 48 hrs by MTT assay; format: functional; settings: ASPC1, 48 h, read-out: GI
In short: (§1)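 Single-concentration MTT screen at 50 µM over 48 h in 96-well plates. Compounds giving >50% inhibition were rescreened at 30 µM. OD read at 570 nm, reference 620 nm. Result expressed as % growth inhibition versus untreated control. Mitomycin C, adriamycin or 5-fluorouracil used as positive controls. Mean ± SD of three independent experiments.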

[8] = test system: HL-60; assay: Cell cycle arrest in human HL60 cells assessed as accumulation of G0/G1 phase cells at 10 uM after 24 hrs by PI staining-based flow cytometric analysis (reference value: 48%); format: functional
[9] = test system: MCF7; assay: Growth inhibition of human MCF7 cells at 50 uM after 48 hrs by MTT assay; format: functional; settings: MCF7, 48 h, read-out: GI; in short: as §1
[10] = test system: HL-60; assay: Cell cycle arrest in human HL60 cells assessed as G2/M phase cells at 20 uM after 24 hrs by PI staining-based flow cytometric analysis (reference value: 3%); format: functional
[11] = test system: HL-60; assay: Cell cycle arrest in human HL60 cells assessed as S phase cells at 15 uM after 24 hrs by PI staining-based flow cytometric analysis (reference value: 49%); format: functional
[12] = test system: MIA PaCa-2; assay: Growth inhibition of human MIAPaCa2 cells at 50 uM after 48 hrs by MTT assay; format: functional; settings: MIA PaCa-2, 48 h, read-out: GI; in short: as §1
[13] = test system: HL-60; assay: Cell cycle arrest in human HL60 cells assessed as accumulation of G0/G1 phase cells at 15 uM after 24 hrs by PI staining-based flow cytometric analysis (reference value: 48%); format: functional
[14] = test system: PC-3; assay: Cytotoxicity against human PC3 cells after 48 hrs by MTT assay; format: functional, cell-based; settings: PC-3, 48 h
In short: (§2)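 MTT assay in 96-well plates, 48 h exposure across 1–100 µM. OD read at 570 nm against a 620 nm reference. Untreated control OD taken as 100% viability. IC50 derived from the concentration–response curves. Mean ± SD, n = 8 wells, from three independent experiments.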

[15] = test system: HL-60; assay: Induction of apoptosis in human HL60 cells at 15 uM after 24 hrs by PI-staining based flow cytometric analysis (reference value: 0.7 %); format: functional
[16] = test system: MCF7; assay: Growth inhibition of human MCF7 cells at 30 uM after 48 hrs by MTT assay; format: functional, cell-based; in short: as §1
[17] = test system: HL-60; assay: Cell cycle arrest in human HL60 cells assessed as accumulation of G0/G1 phase cells at 20 uM after 24 hrs by PI staining-based flow cytometric analysis (reference value: 48%); format: functional
[18] = test system: HL-60; assay: Cell cycle arrest in human HL60 cells assessed as G2/M phase cells at 10 uM after 24 hrs by PI staining-based flow cytometric analysis (reference value: 3%); format: functional
[19] = test system: HL-60; assay: Induction of apoptosis in human HL60 cells assessed as nuclear condensation after 24 hrs by Hoechst 33258 staining; format: functional, cell-based
In short: (§3)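 HL-60 cells (1 × 10⁶/2 ml) treated 24 h at 15 and 20 µM, pelleted at 300 g and washed. Stained with Hoechst 33258, then examined under an inverted fluorescence microscope (10×, UV excitation) for nuclear condensation, blebbing and apoptotic bodies.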

[20] = test system: HL-60; assay: Induction of apoptosis in human HL60 cells assessed as accumulation of sub-G0/G1 phase cells after 24 hrs by PI-staining based flow cytometric analysis; format: functional, cell-based
[21] = test system: MDA-MB-435; assay: Growth inhibition of human MDA-MB-435 cells at 50 uM after 48 hrs by MTT assay; format: functional; settings: MDA-MB-435, 48 h, read-out: GI; in short: as §1
[22] = test system: MIA PaCa-2; assay: Growth inhibition of human MIAPaCa2 cells at 30 uM after 48 hrs by MTT assay; format: functional, cell-based; in short: as §1
[23] = test system: MIA PaCa-2; assay: Cytotoxicity against human MIAPaCa2 cells after 48 hrs by MTT assay; format: functional, cell-based; settings: MIA PaCa-2, 48 h; in short: as §2
[24] = test system: PC-3; assay: Growth inhibition of human PC3 cells at 30 uM after 48 hrs by MTT assay; format: functional, cell-based; in short: as §1
[25] = test system: HL-60; assay: Induction of mitochondrial membrane potential loss in human HL60 cells at 20 uM after 24 hrs by rhodamine-123 staining method (reference value: 7%); format: functional
In short: (§4)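 HL-60 cells (1 × 10⁶/2 ml/well) treated 24 h at 15 or 20 µM, then incubated with rhodamine-123 (200 nM) for 40 min. Loss of dye uptake measured by flow cytometry. Camptothecin (4 µM, 6 h) as positive control. Representative of three experiments.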

[26] = test system: Caco-2; assay: Growth inhibition of human Caco2 cells at 50 uM after 48 hrs by MTT assay; format: functional; settings: Caco-2, 48 h, read-out: GI; in short: as §1
[27] = test system: HL-60; assay: Cell cycle arrest in human HL60 cells assessed as decrease in S phase cells after 24 hrs by PI staining-based flow cytometric analysis; format: functional
[28] = test system: PC-3; assay: Growth inhibition of human PC3 cells at 50 uM after 48 hrs by MTT assay; format: functional; settings: PC-3, 48 h, read-out: GI; in short: as §1
[29] = test system: HL-60; assay: Cell cycle arrest in human HL60 cells assessed as accumulation of G0/G1 phase cells after 24 hrs by PI staining-based flow cytometric analysis; format: functional
[30] = test system: HL-60; assay: Growth inhibition of human HL60 cells at 30 uM after 48 hrs by MTT assay; format: functional, cell-based; in short: as §1
[31] = test system: HL-60; assay: Induction of apoptosis in human HL60 cells at 5 uM after 24 hrs by PI-staining based flow cytometric analysis (reference value: 0.7 %); format: functional
[32] = test system: HL-60; assay: Cell cycle arrest in human HL60 cells assessed as decrease in G2/M phase cells after 24 hrs by PI staining-based flow cytometric analysis; format: functional
[33] = test system: ASPC1; assay: Growth inhibition of human AsPC1 cells at 30 uM after 48 hrs by MTT assay; format: functional, cell-based; in short: as §1
[34] = test system: HL-60; assay: Cell cycle arrest in human HL60 cells assessed as accumulation of G0/G1 phase cells at 5 uM after 24 hrs by PI staining-based flow cytometric analysis (reference value: 48%); format: functional
[35] = test system: HL-60; assay: Induction of apoptosis in human HL60 cells assessed as DNA fragmentation at 20 uM after 24 hrs by SDS-PAGE analysis; format: functional, cell-based; settings: in the assay text read “agarose gel electrophoresis” for “SDS-PAGE analysis”
In short: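 HL-60 cells (2 × 10⁶/3 ml/well) treated at 20 µM for 24 h. Lysed, then digested with RNase (400 µg/ml, 37 °C, 90 min) and proteinase K (200 µg/ml, 50 °C, 1 h). DNA extracted with phenol/chloroform/isoamyl alcohol and alcohol-precipitated. Run on 1.8% agarose gel at 70 V for 1 h, stained with ethidium bromide, and scored for laddering.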

[36] = test system: HL-60; assay: Cell cycle arrest in human HL60 cells assessed as G2/M phase cells at 15 uM after 24 hrs by PI staining-based flow cytometric analysis (reference value: 3%); format: functional
[37] = test system: HL-60; assay: Induction of apoptosis in human HL60 cells assessed as apoptotic bodies at 20 uM after 24 hrs by Hoechst 33258 staining; format: functional, cell-based; in short: as §3
[38] = test system: HL-60; assay: Induction of mitochondrial membrane potential loss in human HL60 cells at 15 uM after 24 hrs by rhodamine-123 staining method (reference value: 7%); format: functional; in short: as §4
[39] = test system: HL-60; assay: Induction of apoptosis in human HL60 cells assessed as nuclear blebbing after 24 hrs by Hoechst 33258 staining; format: functional, cell-based; in short: as §3
[40] = test system: HL-60; assay: Cell cycle arrest in human HL60 cells assessed as S phase cells at 20 uM after 24 hrs by PI staining-based flow cytometric analysis (reference value: 49%); format: functional
[41] = test system: HL-60; assay: Cell cycle arrest in human HL60 cells assessed as G2/M phase cells at 5 uM after 24 hrs by PI staining-based flow cytometric analysis (reference value: 3%); format: functional
[42] = test system: HL-60; assay: Cell cycle arrest in human HL60 cells assessed as S phase cells at 10 uM after 24 hrs by PI staining-based flow cytometric analysis (reference value: 49%); format: functional
[43] = test system: MDA-MB-435; assay: Growth inhibition of human MDA-MB-435 cells at 30 uM after 48 hrs by MTT assay; format: functional, cell-based; in short: as §1
[44] = test system: Caco-2; assay: Cytotoxicity against human Caco2 cells after 48 hrs by MTT assay; format: functional, cell-based; settings: Caco-2, 48 h; in short: as §2
[45] = test system: HL-60; assay: Induction of apoptosis in human HL60 cells at 10 uM after 24 hrs by PI-staining based flow cytometric analysis (reference value: 0.7 %); format: functional
[46] = test system: HL-60; assay: Growth inhibition of human HL60 cells at 50 uM after 48 hrs by MTT assay; format: functional; settings: HL-60, 48 h, read-out: GI; in short: as §1
[47] = test system: HL-60; assay: Cell cycle arrest in human HL60 cells assessed as S phase cells at 5 uM after 24 hrs by PI staining-based flow cytometric analysis (reference value: 49%); format: functional
[48] = test system: HL-60; assay: Induction of apoptosis in human HL60 cells at 20 uM after 24 hrs by PI-staining based flow cytometric analysis (reference value: 0.7 %); format: functional
[49] = test system: HL-60; assay: Cytotoxicity against human HL60 cells after 24 hrs by MTT assay; format: functional, cell-based; settings: HL-60, 24 h
In short: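 HL-60 cells exposed 24 h to a range of concentrations, then MTT reduction measured. Untreated control OD taken as 100% viability; IC50 derived from the curve. Mean ± SD, n = 8 wells, three independent experiments.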

[50] = test system: Caco-2; assay: Growth inhibition of human Caco2 cells at 30 uM after 48 hrs by MTT assay; format: functional, cell-based; in short: as §1

SMILES: COc1cccc2c1C(=O)c1c(O)c3c(c(O)c1C2=O)C[C@@](O)(C(=O)CO)C[C@@H]3O[C@H]1C[C@H](N)[C@H](O)[C@H](C)O1 [DOXORUBICIN HYDROCHLORIDE]
- inhibition of growth at 2 µM [1]: 90%

SMILES: CC[C@@]1(O)C(=O)OCc2c1cc1n(c2=O)Cc2cc3ccccc3nc2-1 [CAMPTOTHECIN]
- Activity [2]: 69%
- Activity [3]: 51%
- Activity [4]: 6%
- Activity [5]: 88%
- Activity [6]: 6%

SMILES: CC1(C)CCc2cc(C(=O)/C=C/c3ccc(C#N)cc3)c3c(c2O1)CCC(C)(C)O3
- inhibition of growth at 50 µM [7]: 48%
- Activity [8]: 56%
- inhibition of growth at 50 µM [9]: 78%
- Activity [10]: 3%
- Activity [11]: 23%
- inhibition of growth at 50 µM [12]: 76%
- Activity [13]: 73%
- IC50 [14]: 7 µM
- Activity [15]: 31%
- growth inhibition (GI) [16]: Active
- Activity [17]: 88%
- Activity [18]: 5%
- Activity [19]: Dose-dependent effect
- Activity [20]: Dose-dependent effect
- inhibition of growth at 50 µM [21]: 88%
- growth inhibition (GI) [22]: Active
- IC50 [23]: 12 µM
- growth inhibition (GI) [24]: Active
- Activity [25]: 61%
- inhibition of growth at 50 µM [26]: 93%
- Activity [27]: Dose-dependent effect
- inhibition of growth at 50 µM [28]: 76%
- Activity [29]: Dose-dependent effect
- growth inhibition (GI) [30]: Active
- Activity [31]: 1%
- Activity [32]: Dose-dependent effect
- growth inhibition (GI) [33]: Active
- Activity [34]: 48%
- Activity [35]: Active
- Activity [36]: 4%
- Activity [37]: Active
- Activity [38]: 49%
- Activity [39]: Dose-dependent effect
- Activity [40]: 9%
- Activity [41]: 6%
- Activity [42]: 39%
- growth inhibition (GI) [43]: Active
- IC50 [44]: 12 µM
- Activity [45]: 11%
- inhibition of growth at 50 µM [46]: 93%
- Activity [47]: 46%
- Activity [48]: 71%
- IC50 [49]: 16 µM
- growth inhibition (GI) [50]: Active
